The source made the active and inactive calls. No cut-off for these calls is given here.

From ChEMBL document CHEMBL4145607, “Tamarixetin Exhibits Anti-inflammatory Activity and Prevents Bacterial Sepsis by Increasing IL-10 Production” (J Nat Prod, 2018) come the findings set out here.

In assay [1] the test system is BMDC. Description: Inhibition of LPS-induced immune response in C57BL/6 mouse BMDC assessed as reduction in IL-12p70 secretion up to 25 uM pretreated for 30 mins followed by LPS-challenge measured after 6 hrs by ELISA. It counts as functional, cell-based. Summed up:
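Mouse BMDCs (female C57BL/6 bone marrow, GM-CSF-derived, ≥90% CD11c+ on day 7) pretreated 30 min with graded compound concentrations, then stimulated with LPS 50 ng/mL for 6 h. Supernatant TNF-α, IL-6, IL-10 and IL-12p70 quantified by sandwich ELISA. Mean ± SEM vs LPS-only cells; experiments repeated at least three times.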

Assay [2] relates to BMDC. Description: Inhibition of LPS-induced immune response in C57BL/6 mouse BMDC assessed as increase in IL10 secretion at 25 uM treated 6 hrs post LPS-challenge measured after 30 mins by ELISA. It counts as functional, cell-based. Summed up: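 Bone marrow DCs from 6-week-old female C57BL/6 mice, RBC-lysed, cultured in RPMI-1640/10% FBS with 10 ng/mL rmGM-CSF, 37 °C, 5% CO2. Cells given LPS 50 ng/mL for 6 h, then 25 μM compound added for 30, 60, 90 or 120 min. Supernatant TNF-α, IL-6, IL-10, IL-12p70 measured by sandwich ELISA. Mean ± SEM, compared with LPS-only DCs.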

The target of assay [3] is T1, Toll-like receptor 4 (Mus musculus) (UniProt Q9QUK6).
T1 sequence (whole entry): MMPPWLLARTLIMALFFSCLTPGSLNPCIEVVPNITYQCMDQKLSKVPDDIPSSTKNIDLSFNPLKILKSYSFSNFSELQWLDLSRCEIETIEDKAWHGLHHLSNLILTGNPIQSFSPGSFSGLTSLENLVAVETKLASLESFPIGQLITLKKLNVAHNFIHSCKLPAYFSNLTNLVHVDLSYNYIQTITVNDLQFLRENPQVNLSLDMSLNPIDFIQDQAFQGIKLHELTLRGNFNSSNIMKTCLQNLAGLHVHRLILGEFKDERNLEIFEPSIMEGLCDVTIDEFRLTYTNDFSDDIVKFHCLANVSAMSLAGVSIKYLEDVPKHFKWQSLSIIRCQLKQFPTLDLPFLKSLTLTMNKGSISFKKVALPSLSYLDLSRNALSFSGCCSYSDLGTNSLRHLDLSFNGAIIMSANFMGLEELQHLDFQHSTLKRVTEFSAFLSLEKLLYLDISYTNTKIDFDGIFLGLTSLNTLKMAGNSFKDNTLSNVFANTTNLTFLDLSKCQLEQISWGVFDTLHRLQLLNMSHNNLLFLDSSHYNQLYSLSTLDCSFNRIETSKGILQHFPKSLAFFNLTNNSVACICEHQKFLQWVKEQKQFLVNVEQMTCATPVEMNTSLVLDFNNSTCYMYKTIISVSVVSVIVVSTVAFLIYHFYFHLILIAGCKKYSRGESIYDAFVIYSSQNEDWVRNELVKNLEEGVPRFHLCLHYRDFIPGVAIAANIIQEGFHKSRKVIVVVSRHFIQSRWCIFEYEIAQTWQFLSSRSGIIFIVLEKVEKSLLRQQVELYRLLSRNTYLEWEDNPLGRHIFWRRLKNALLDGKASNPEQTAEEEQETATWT
The assay can be described thus: Inhibition of LPS-induced TLR4 activation in C57BL/6 mouse BMDC assessed as reduction in COX2 expression at 25 uM pretreated for 30 mins followed by LPS-challenge measured after 15 to 90 mins by Western blot analysis. It counts as cell-based. Summed up: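 BMDCs were pretreated 30 min with 25 μM compound, then stimulated with LPS 50 ng·mL−1 for the indicated times. Lysates (25 μg protein) were run on 10% SDS-PAGE and immunoblotted for phospho/total ERK, JNK, p38 and Akt, plus COX-2, IκBα and α-tubulin, with ECL detection. Representative of three experiments.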

Assay [4] concerns Mus musculus. Description: Antiinflammatory activity in Balb/c mouse model of LPS-induced endotoxemia assessed as increase in serum IL10 level at 1 mg/kg, ip pretreated for 1 hr followed by LPS-challenge measured after 2 hrs by ELISA. The assay is classed as functional, organism-based. In short, it runs like this:
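BALB/c mice were dosed with 1 mg·kg−1 i.p. 1 h before LPS 10 mg·kg−1 i.p. Serum was taken 2 h later, and TNF-α, IL-6 and IL-10 were measured by sandwich ELISA. Means ± SEM.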

The subject of assay [5] is Mus musculus. Description: Antiinflammatory activity in Balb/c mouse model of LPS-induced endotoxemia assessed as reduction in TNFalpha level in lungs at 1 mg/kg, ip pretreated for 1 hr followed by LPS-challenge measured after 12 hrs by ELISA. The assay is classed as functional, organism-based. Summed up: (§1)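 BALB/c mice got 1 mg·kg−1 i.p. 1 h before i.p. LPS 10 mg·kg−1. After 12 h, TNF-α and IL-6 in lung lysates were measured by sandwich ELISA. Means ± SEM.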

Assay [6] deals with Mus musculus. Description: Antiinflammatory activity in Balb/c mouse model of LPS-induced endotoxemia assessed as reduction in IL6 level in lungs at 1 mg/kg, ip pretreated for 1 hr followed by LPS-challenge measured after 12 hrs by ELISA. The assay is classed as functional, organism-based. Summed up:
as §1

Assay [7] relates to Mus musculus. Description: Antiinflammatory activity in Balb/c mouse model of LPS-induced endotoxemia assessed as reduction in serum blood urea nitrogen level at 1 mg/kg, ip pretreated for 1 hr followed by LPS-challenge measured after 12 hrs by ELISA. The assay is classed as functional, organism-based. In short, it runs like this:
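In BALB/c mice, 1 mg·kg−1 i.p. was given 1 h before LPS 10 mg·kg−1 i.p. After 12 h, serum AST, ALT and BUN were measured by ELISA. Means ± SEM.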

Assay [8] deals with BMDC. The assay can be described thus: Inhibition of Escherichia coli K1 infection-induced immune response in C57BL/6 mouse BMDC assessed as reduction in IL-6 secretion at 25 uM pretreated for 30 mins followed by Escherichia coli K1 infection for 6 hrs by ELISA. It counts as functional, cell-based. Summed up: (§2)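 BMDCs from C57BL/6 mice were given 25 μM compound and E. coli K1, […]. Timing was: compound 30 min before a 6 h infection; cotreatment for 6 h; or compound for 30–120 min with 6 h infection. Supernatant cytokines (TNF-α, IL-6, IL-10, IL-12p70) were measured by ELISA. At least three experiments in triplicate.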

Assay [9] relates to BMDC. Description: Inhibition of Escherichia coli K1 infection-induced immune response in C57BL/6 mouse BMDC assessed as increase in IL10 secretion at 25 uM pretreated for 60 to 120 mins followed by Escherichia coli K1 infection for 6 hrs by ELISA. It counts as functional, cell-based. In short, it runs like this:
as §2

The subject of assay [10] is Mus musculus. The assay can be described thus: Antiseptic activity in Balb/c mouse model of Escherichia coli K1 infection-induced sepsis assessed as increase in serum IL10 level at 1 mg/kg, ip pretreated for 1 hr followed by Escherichia coli K1 infection measured after 2 hrs by ELISA. The assay is classed as functional, organism-based. In short, it runs like this: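 BALB/c mice received 1 mg·kg−1 i.p. 1 h before i.p. E. coli K1 RS218, 1 × 10^6 CFU per mouse. Serum was collected at 2 h, and TNF-α, IL-6 and IL-10 were quantified by sandwich ELISA. Means ± SEM.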

Assay [11] concerns Mus musculus. The assay can be described thus: Antiseptic activity in Balb/c mouse model of Escherichia coli K1 infection-induced sepsis assessed as reduction in serum blood urea nitrogen level at 1 mg/kg, ip pretreated for 1 hr followed by Escherichia coli K1 infection measured after 2 hrs by ELISA. It counts as functional, organism-based.

With `COc1ccc(-c2oc3cc(O)cc(O)c3c(=O)c2O)cc1O` [TAMARIXETIN], the inhibition result (in the assay with BMDC [1]; in the assay on BMDC [2]; in [3]; in the assay with BMDC [8]) was “Active” throughout. For the same compound, the outcome in the assay on Mus musculus [4], in the assay with Mus musculus [5], with Mus musculus [6], with Mus musculus [7], in the assay with Mus musculus [10] and in the assay with Mus musculus [11] was Active. Moreover, in the assay on BMDC [9], the inhibition entry is “inactive”.
